Published values of several laboratories.
Compare with care: the assays were run in different laboratories.
Target: Carbonic anhydrase 2 (CA2, Homo sapiens, UniProt P00918)
Read-out: enzyme activity
Action: inhibitor

CC(C)c1cc2c(c(O)c1O)[C@@]1(C(=O)O)CCCC(C)(C)[C@@H]1CC2 — IC50: 3.77 nM
NC(=S)N/N=C1/c2ccccc2[C@@H]2[C@H]1[C@@H](c1ccc(C(F)(F)F)cc1)[C@H](C(=O)c1ccc(C(F)(F)F)cc1)[C@H]2c1ccc(C(F)(F)F)cc1 (racemic) — IC50 (absorbance): 551 nM
O=C(Nc1ccc2c(c1)C=CCP(=O)(O)O2)c1ccc(Br)cc1 — Ki (stopped-flow): > 10000 nM
NC(=S)N/N=C1/c2ccccc2[C@@H]2[C@H]1[C@@H](c1cccs1)[C@H](C(=O)c1cccs1)[C@H]2c1cccs1 (racemic) — IC50 (absorbance): 510 nM
O=C(Nc1ccc2c(c1)C=CCP(=O)(O)O2)c1cccs1 — Ki (stopped-flow): > 10000 nM
N#C[Se]CCCCOc1ccc2c(-c3ccccc3)cc(=O)oc2c1 — Ki (stopped-flow): > 100000 nM
CC(C)c1cc2c(c(O)c1O)[C@@]13CCCC(C)(C)[C@@H]1[C@@H](O)[C@@H]2OC3=O — Ki: 3.57 nM
NC(=S)N/N=C1/c2ccccc2[C@@H]2[C@H]1[C@@H](c1ccc(Cl)cc1)[C@H](C(=O)c1ccc(Cl)cc1)[C@H]2c1ccc(Cl)cc1 (racemic) — IC50 (absorbance): 298 nM
O=C(Nc1ccc2c(c1)C=CCP(=O)(O)O2)c1ccco1 — Ki (stopped-flow): > 10000 nM
CC(C)c1cc2c(c(O)c1O)[C@@]13CCCC(C)(C)[C@@H]1[C@H](OC3=O)[C@H]2O — IC50: 4.18 nM
O=C(Nc1ccc2c(c1)C=CCP(=O)(O)O2)c1ccc2ccccc2c1 — Ki (stopped-flow): > 10000 nM
NC(=S)N/N=C1/c2ccccc2[C@@H]2[C@H]1[C@@H](c1ccccc1)[C@H](C(=O)c1ccccc1)[C@H]2c1ccccc1 (racemic) — IC50 (absorbance): 1330 nM
CC(C)c1cc2c(c(O)c1O)[C@@]13CCCC(C)(C)[C@@H]1C[C@@H]2OC3=O — Ki: 8.8 nM
N#C[Se]Cc1cc(=O)oc2cc(O)ccc12 — Ki (stopped-flow): > 100000 nM
Cc1ccc([C@H]2[C@H](C(=O)c3cccs3)[C@@H](c3cccs3)[C@@H]3c4ccccc4/C(=N/NC(N)=S)[C@@H]32)cc1 (racemic) — IC50 (absorbance): 562 nM
